Assay outcomes (PubChem)
Hits are enriched below; roughly 2.2% of the tested compounds scored in any of these assays.
PMI act: phosphomannose isomerase (human) activation; P34949; purified human PMI, coupled resazurin fluorescence, 20 min; stronger effect = higher value; 1 = vehicle control, 0 substrate-free wells; activation factor at 20 µM; 190,000 compounds, 0.005% hits; AID 1214;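 active = activation factor of 2 or more at 20 µM, relative to plate controls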
Target sequence (P34949 whole entry, looked up): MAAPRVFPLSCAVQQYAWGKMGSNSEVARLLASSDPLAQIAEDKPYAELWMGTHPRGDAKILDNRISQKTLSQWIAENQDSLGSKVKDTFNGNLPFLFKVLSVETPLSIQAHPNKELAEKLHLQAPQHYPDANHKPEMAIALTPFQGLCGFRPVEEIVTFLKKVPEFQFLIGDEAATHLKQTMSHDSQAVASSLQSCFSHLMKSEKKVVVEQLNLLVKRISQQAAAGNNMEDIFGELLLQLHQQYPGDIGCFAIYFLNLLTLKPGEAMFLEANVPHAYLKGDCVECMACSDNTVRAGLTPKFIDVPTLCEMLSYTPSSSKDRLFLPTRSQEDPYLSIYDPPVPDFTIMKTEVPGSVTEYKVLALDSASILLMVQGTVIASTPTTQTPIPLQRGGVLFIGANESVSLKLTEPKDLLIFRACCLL
Diaph act CS: diaphorase activation or chemical reduction counter-screen; Diaphorase/resazurin coupled assay, resorufin fluorescence, 16 min; stronger effect = higher value; 1 = vehicle wells, 0 = NADH-free wells; activation factor at 20 µM; 190,000 compounds, 0.005% hits; AID 1229;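 active = diaphorase activity raised at least twofold by the compound at 20 µM; inactive = activation factor below 2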
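Assay system: bacterial diaphorase enzyme (C. kluyveri) / Input: enzyme 0.07 U/mL final / Medium: 50 mM HEPES pH 7.4 with 4.542 mM MgCl2, 0.005% Tween 20 / Doses: single compound dose of 20 µM, 1% DMSO final / Incubation: 16 min enzyme reaction, ambient temperature / Signal: fluorescence, excitation 544 nm and emission 590 nm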
ROMK mod: human ROMK K+ channel modulation, primary screen; AID 1918; B-score at 10 µM; P48048; Tet-inducible ROMK, thallium flux fluorescence; actives lie on both sides; 130,000 compounds, 2% hits;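 active = signal ratio slope over the read window, or its plate-corrected B-score, at least 3 SD from the plate mean, either direction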;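 note: B-score of the F/F0 ratio slope over 7 to 12 s after thallium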
G6PDH CS: L. mesenteroides G6PDH inhibition counter-screen. Purified L. mesenteroides G6PDH, diaphorase/resazurin coupled fluorescence, 45 min. inhibition, % at 5 µM. 200,000 compounds, 0.12% hits; in the data active = inhibition above about 50%
Diaphorase inh: inhibits diaphorase or chemically oxidizes, flagging diaphorase assay artifacts. diaphorase resazurin-to-resorufin fluorescence, NADH, 16 min; bacterial (C. kluyveri) enzyme, not human. inhibition, % at 20 µM. 190,000 compounds, 0.69% hits;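 active = primary screen inhibition at 20 µM above a set limit, cut at about 50% in these data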
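System: Diaphorase enzyme from Clostridium kluyveri | Amount: Enzyme working solution with 0.14 U/mL diaphorase | Benchmarks: No-NADH positive control and DMSO neutral control | Signal: Fluorescence of resorufin formed from resazurin, Ex 544/Em 590 nm | Schedule: 16-min room-temperature incubation before reading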
PMI act satM6P: PMI (human) activation, high substrate; coupled PMI enzyme assay, resazurin fluorescence, 20 min; stronger effect = higher value; 1 = untreated enzyme, 0 = substrate-free blank; activation factor at 20 µM; P34949; 190,000 compounds, 0.34% hits;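 active = activation factor of 2 or more at 20 µM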
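Material: human phosphomannose isomerase with PGI, G6PDH, diaphorase coupling enzymes. Quantity: 15 ng/mL PMI. Medium: HEPES pH 7.4 buffer with MgCl2 and Tween-20. Reagent: Near-saturating mannose-6-phosphate, 1.0 mM. Compound: 20 µM single dose. Times: enzyme reaction with compound 20 min at room temperature. Detection: resorufin fluorescence at Ex 544/Em 590 nm.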
ROMK hit retest: retested hit modulating human ROMK potassium channel | AID 1917 | shares compounds with ROMK mod | 3,000 compounds, 54% hits | ROMK thallium flux, fluorescence ratio; stronger effect = lower value | normalized thallium flux (F/F0 slope) at 10 µM;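 active = Flux at 10 µM at least 3 SD below or above vehicle control mean in one or both replicates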
Of the large screens only hits and unclear results are named; the others gave an inactive call (follow-up assays come after a bar, where shown).

CCOC(=O)C1(Cc2ccccc2)CCN(Cc2cn(CC(=O)OC)c3ccccc23)CC1	ROMK mod -3.3 | ROMK hit retest 0.055
CCN(CC)CC(=O)Nc1ccc(-c2nc3cc(NC(=O)CN(CC)CC)ccc3o2)cc1	none (no result: ROMK mod)
O=C(C1=C[C@@H](c2ccc(C(F)(F)F)cc2)C[C@@H](OCc2ccc(CO)cc2)O1)N1CCOCC1	none (no result: ROMK mod)
O=C1ON=C(c2cccc([N+](=O)[O-])c2)/C1=C/c1ccc(O)cc1	ROMK mod -4.6 | ROMK hit retest 0.065
O=C(Cc1ccccc1)N[C@@H](Cc1ccccc1)C(=O)O	none (no result: ROMK mod)
CC1CCCCC1NC(=O)CN1C(=O)CSc2cc(S(=O)(=O)N3CCCCCC3)ccc21 (centres undefined)	ROMK mod -4.51 | ROMK hit retest 0.0653
COC(=O)C(C)NC(=O)CNS(=O)(=O)c1ccc(F)cc1 (centres undefined)	none
COc1ccc(/C=N/NC(=O)c2cccnc2)cc1CSc1nc2ccccc2s1	none (no result: ROMK mod) | ROMK hit retest inactive
N#Cc1cc2cc3ccccc3nc2n2c(=O)c3ccccc3nc12	none (no result: ROMK mod) | ROMK hit retest 0.0563
COc1cc(C)c(S(=O)(=O)NC2CC(C)(C)NC(C)(C)C2)cc1C	none
CC(=O)Nc1ccc(NC(=O)Cn2c(=O)n(-c3ccc(C)cc3)c(=O)c3oc4ccccc4c32)cc1	none
CCOc1cc(CNCCc2ccc(S(N)(=O)=O)cc2)ccc1OCc1ccc(Cl)cc1	none
Cc1nc(Nc2ccccc2C(F)(F)F)sc1C(=O)N(C)C	none
CO/N=C/NC(=O)C1=NOC(CNc2ncc(C(F)(F)F)cc2Cl)C1 (centres undefined)	none
Cc1c2ccccc2cc[n+]1CCCS(=O)(=O)[O-]	none
Cc1cccc(N=Cc2[nH]c3ccc(Br)c(Cl)c3c2O)c1	none
CCn1c(O)c(N=N)c2ccccc21	none
CCc1cc2c3c(c(=O)oc2cc1OC)CCCC3	none (no result: ROMK mod)
COc1ccc(/C=N\NC(=O)c2c(C)nc3ccc(Br)cn23)cc1	ROMK mod 2.3 | ROMK hit retest 0.098
Cc1ccc(Cn2ccc(=O)c(Cc3c(Cl)cccc3Cl)c2C)cc1	none (no result: ROMK mod) | ROMK hit retest 0.049
COC(=O)CSCC(=O)Nc1nnc(-c2cccc(C)c2)s1	none
Cc1cc(=O)[nH]c(SCC(=O)NCC2CCCCC2)c1C#N	none
COc1ccc(N=C2S/C(=C\c3ccc(OCC(=O)O)cc3)C(=O)N2CCc2c[nH]c3ccccc23)cc1	ROMK mod 8.5 | ROMK hit retest 0.12
CC1(C)CC(=O)C(C(C#Cc2ccccc2)C2=C(O)CC(C)(C)CC2=O)=C(O)C1	none (no result: ROMK mod)
CCC(CNc1cc(OC)cc2cccnc12)NC1CCCCC1 (centres undefined)	none (no result: PMI act, Diaph act CS, ROMK mod, G6PDH CS, Diaphorase inh, PMI act satM6P) | ROMK hit retest 0.0536
CCOc1cc(CNCCCN2CCOCC2)cc(Br)c1OCC(=O)Nc1cccc(C(F)(F)F)c1	none (no result: ROMK mod)
COC(=O)c1ccc(COc2ccccc2/C=C(\C#N)C(=O)Nc2c(C)cc(C)cc2C)cc1	none (no result: ROMK mod)
COc1cc(CNCCc2ccccc2)ccc1OCc1ccc(Cl)nc1	ROMK mod -3.7 | ROMK hit retest 0.057
COc1ccccc1CN=Cc1[nH]c2ccc(Br)c(Cl)c2c1O	ROMK mod -3.6 | ROMK hit retest 0.044
N#CC(C#N)=C1C=CC=CN1/C(=C\c1ccco1)C(=O)c1ccc(Cl)cc1	ROMK mod -2.98 | ROMK hit retest 0.045
CCCN(CCC)CCCn1c(=O)[nH]c2ccccc21	none
C/C(=N\NC(=O)COc1ccc(C)cc1Br)c1cc([N+](=O)[O-])cs1	none
